The results in this text go back to ChEMBL document CHEMBL5696442, “Discovery of type II inhibitors of TGFβ-activated kinase 1 (TAK1) and mitogen-activated protein kinase kinase kinase kinase 2 (MAP4K2)” (J Med Chem, 2015).

Active and inactive are the calls of the source. No cut-off for these calls is given here.

Test [1] concerns the target Cyclin-dependent kinase 12 (Homo sapiens) (UniProt Q9NYV4). Description: Inhibition of CRK7 Lys2 labeling site in human Huh-7 cell lysate at 1 uM by KiNativ Profiling analysis relative to control. Format: subcellular.
Test [2] concerns the target Serine/threonine-protein kinase PLK1 (Homo sapiens) (UniProt P53350). Description: Inhibition of PLK1 Lys2 labeling site in human A-375 cells at 0.5 uM by KiNativ Profiling analysis relative to control. Format: cell-based.
Test [3] addresses Casein kinase I isoform delta (Homo sapiens) (UniProt P48730). Description: Inhibition of CK1delta Lys2 labeling site in human A-375 cells at 5 uM by KiNativ Profiling analysis relative to control. Format: cell-based.
The target in test [4] is Microtubule-associated serine/threonine-protein kinase 2 (Homo sapiens) (UniProt Q6P0Q8). Description: Inhibition of MAST2 Lys2 labeling site in human A-375 cells at 0.05 uM by KiNativ Profiling analysis relative to control. Format: cell-based.
Test [5] has as its target T1, Mitogen-activated protein kinase kinase kinase 5 (Homo sapiens) (UniProt Q99683).
T1 sequence (whole entry): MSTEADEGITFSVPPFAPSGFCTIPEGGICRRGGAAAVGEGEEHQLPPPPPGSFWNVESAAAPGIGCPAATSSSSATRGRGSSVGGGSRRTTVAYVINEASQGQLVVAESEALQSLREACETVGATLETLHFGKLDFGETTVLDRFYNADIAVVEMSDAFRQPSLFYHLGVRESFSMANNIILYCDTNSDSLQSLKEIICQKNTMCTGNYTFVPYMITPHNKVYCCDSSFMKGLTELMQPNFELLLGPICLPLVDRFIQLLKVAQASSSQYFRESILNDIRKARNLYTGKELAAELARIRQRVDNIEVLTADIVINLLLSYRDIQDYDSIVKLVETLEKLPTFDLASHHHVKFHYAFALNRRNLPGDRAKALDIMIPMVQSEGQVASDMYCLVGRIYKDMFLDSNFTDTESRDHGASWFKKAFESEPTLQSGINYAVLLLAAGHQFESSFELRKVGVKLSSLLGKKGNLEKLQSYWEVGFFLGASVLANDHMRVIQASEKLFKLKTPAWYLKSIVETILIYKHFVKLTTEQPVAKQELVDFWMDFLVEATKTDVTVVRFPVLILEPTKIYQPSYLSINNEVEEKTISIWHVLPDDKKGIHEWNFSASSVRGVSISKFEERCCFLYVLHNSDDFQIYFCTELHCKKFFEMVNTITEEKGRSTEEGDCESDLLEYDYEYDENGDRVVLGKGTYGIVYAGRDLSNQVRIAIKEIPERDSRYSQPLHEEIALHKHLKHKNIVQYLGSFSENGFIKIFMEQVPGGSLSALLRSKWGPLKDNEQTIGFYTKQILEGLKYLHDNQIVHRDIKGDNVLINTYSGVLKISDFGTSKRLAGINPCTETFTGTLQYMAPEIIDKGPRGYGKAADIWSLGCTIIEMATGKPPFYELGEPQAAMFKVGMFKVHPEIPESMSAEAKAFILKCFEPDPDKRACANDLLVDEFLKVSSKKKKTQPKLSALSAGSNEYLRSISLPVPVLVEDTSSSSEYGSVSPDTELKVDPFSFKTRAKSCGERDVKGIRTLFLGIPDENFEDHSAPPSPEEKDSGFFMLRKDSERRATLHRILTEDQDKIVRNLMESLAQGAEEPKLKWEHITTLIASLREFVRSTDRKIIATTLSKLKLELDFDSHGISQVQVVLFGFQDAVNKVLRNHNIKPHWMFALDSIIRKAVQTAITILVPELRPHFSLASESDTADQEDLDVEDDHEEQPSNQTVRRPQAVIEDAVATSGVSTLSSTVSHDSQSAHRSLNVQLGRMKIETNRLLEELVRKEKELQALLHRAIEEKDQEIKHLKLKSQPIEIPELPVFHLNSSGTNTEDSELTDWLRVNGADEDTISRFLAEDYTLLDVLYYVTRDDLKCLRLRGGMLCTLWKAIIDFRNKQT
Description: Inhibition of ASK1 (unknown origin) at 1 uM by Ambit Kinomescan binding assay relative to control.

In test [6] the target is T2, NUAK family SNF1-like kinase 1 (Homo sapiens) (UniProt O60285).
T2 sequence (whole entry): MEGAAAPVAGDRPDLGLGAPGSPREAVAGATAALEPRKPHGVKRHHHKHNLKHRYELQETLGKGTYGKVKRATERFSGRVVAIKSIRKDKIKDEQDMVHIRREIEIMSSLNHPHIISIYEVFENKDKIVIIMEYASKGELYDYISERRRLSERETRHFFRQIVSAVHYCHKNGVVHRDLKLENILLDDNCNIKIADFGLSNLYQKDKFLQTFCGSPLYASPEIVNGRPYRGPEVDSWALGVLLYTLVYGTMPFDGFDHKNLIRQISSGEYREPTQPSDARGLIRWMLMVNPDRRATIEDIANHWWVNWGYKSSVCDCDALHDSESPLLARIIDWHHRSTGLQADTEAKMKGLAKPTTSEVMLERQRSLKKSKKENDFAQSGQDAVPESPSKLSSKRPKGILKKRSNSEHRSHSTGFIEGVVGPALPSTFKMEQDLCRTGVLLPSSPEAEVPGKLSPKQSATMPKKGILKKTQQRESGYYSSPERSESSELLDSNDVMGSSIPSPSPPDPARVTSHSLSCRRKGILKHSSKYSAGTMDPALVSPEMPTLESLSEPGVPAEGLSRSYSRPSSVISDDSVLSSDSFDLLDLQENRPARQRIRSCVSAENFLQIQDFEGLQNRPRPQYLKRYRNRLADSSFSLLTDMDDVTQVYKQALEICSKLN
Description: Inhibition of NuaK1 K2 labeling site in human Huh-7 cells at 1 uM by KiNativ Profiling analysis relative to control. Format: cell-based.

Test [7] deals with Interleukin-1 receptor-associated kinase 3 (Homo sapiens) (UniProt Q9Y616). Description: Inhibition of IRAK3 (unknown origin) at 10 uM by Ambit Kinomescan binding assay.
The target in test [8] is Serine/threonine-protein kinase 38-like (Homo sapiens) (UniProt Q9Y2H1). Description: Inhibition of NDR2 Lys1 labeling site harbouring DTGHIYAMKILR in human A-375 cells at 0.5 uM by KiNativ Profiling analysis relative to control. It counts as cell-based.
The target in test [9] is Calcium/calmodulin-dependent protein kinase type II subunit alpha (Homo sapiens) (UniProt Q9UQM7). Description: Inhibition of CAMK2A (unknown origin) at 10 uM by Ambit Kinomescan binding assay.
Test [10] addresses Calcium/calmodulin-dependent protein kinase kinase 1 (Homo sapiens) (UniProt Q8N5S9). Description: Inhibition of CAMKK1 (unknown origin) at 10 uM by Ambit Kinomescan binding assay.
For test [11], the target named is Tyrosine-protein kinase receptor UFO (Homo sapiens) (UniProt P30530). Description: Inhibition of AXL (unknown origin) at 10 uM by Ambit Kinomescan binding assay. The method in brief:
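In vitro ATP-site competition binding assay against a panel of over 420 kinases (KinomeScan), with compound tested at 10 or 1 μM.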

The target in test [12] is Ribosomal protein S6 kinase alpha-3 (Homo sapiens) (UniProt P51812). Description: Inhibition of RSK2 Domain 1 ACT labeling site harbouring LTDFGLSKESIDHEKK in human Huh-7 cells at 10 uM by KiNativ Profiling analysis relative to control. It counts as cell-based.
Chain of Ribosomal protein S6 kinase alpha-3 (Homo sapiens) (P51812 whole entry, the tested form may be a part): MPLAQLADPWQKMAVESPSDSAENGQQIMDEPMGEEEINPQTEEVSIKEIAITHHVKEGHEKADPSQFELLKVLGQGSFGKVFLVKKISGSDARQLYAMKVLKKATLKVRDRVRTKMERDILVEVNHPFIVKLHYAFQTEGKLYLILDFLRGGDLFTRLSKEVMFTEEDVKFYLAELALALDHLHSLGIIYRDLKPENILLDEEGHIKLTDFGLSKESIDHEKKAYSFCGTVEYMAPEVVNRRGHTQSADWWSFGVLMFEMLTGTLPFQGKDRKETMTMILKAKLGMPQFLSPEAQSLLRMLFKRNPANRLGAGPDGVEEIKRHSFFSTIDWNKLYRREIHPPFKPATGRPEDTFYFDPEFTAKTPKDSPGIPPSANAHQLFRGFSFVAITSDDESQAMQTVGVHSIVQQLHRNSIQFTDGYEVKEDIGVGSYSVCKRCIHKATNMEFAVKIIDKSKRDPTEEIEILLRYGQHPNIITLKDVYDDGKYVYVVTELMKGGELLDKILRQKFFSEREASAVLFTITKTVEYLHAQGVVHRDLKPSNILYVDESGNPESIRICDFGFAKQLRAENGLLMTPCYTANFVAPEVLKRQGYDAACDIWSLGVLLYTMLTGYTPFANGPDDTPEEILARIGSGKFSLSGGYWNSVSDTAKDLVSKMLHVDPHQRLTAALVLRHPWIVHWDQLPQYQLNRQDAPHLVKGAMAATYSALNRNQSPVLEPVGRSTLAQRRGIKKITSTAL

Chain of Tyrosine-protein kinase receptor UFO (Homo sapiens) (P30530 whole entry): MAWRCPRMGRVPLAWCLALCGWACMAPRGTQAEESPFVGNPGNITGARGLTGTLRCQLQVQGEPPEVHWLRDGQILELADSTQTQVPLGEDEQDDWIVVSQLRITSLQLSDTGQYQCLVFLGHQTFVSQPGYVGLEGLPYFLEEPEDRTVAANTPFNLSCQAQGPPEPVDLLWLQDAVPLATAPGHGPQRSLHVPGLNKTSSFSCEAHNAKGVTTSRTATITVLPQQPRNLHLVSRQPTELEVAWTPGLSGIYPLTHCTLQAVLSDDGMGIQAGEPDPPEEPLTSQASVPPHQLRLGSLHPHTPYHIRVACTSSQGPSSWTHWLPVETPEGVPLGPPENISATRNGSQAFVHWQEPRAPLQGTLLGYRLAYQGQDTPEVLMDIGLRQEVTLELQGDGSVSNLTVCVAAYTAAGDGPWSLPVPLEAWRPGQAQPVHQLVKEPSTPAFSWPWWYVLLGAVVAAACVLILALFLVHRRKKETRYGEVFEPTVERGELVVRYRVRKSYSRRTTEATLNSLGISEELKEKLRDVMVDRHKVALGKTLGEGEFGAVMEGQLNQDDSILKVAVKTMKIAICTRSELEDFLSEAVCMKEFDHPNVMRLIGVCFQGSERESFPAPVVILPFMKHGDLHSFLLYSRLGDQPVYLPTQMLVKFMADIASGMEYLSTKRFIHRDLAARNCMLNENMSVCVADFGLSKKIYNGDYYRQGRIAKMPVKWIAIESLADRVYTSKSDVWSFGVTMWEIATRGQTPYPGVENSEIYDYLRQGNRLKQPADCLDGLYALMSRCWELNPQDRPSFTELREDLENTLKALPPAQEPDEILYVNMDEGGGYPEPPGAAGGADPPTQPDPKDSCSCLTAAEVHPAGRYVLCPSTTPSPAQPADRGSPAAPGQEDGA
Chain of Casein kinase I isoform delta (Homo sapiens) (P48730 whole entry, looked up, canonical isoform): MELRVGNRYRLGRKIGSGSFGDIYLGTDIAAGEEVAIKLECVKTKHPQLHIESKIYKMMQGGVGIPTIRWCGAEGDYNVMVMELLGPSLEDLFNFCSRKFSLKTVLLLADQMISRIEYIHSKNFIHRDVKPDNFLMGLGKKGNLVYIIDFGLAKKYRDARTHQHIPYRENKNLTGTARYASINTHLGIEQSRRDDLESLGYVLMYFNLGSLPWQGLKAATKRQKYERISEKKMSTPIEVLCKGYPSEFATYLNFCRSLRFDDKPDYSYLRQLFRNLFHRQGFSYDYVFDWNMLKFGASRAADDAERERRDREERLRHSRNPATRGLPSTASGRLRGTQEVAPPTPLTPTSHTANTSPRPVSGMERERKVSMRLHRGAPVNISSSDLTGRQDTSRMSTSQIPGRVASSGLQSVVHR
Chain of Serine/threonine-protein kinase PLK1 (Homo sapiens) (P53350 whole entry, canonical isoform): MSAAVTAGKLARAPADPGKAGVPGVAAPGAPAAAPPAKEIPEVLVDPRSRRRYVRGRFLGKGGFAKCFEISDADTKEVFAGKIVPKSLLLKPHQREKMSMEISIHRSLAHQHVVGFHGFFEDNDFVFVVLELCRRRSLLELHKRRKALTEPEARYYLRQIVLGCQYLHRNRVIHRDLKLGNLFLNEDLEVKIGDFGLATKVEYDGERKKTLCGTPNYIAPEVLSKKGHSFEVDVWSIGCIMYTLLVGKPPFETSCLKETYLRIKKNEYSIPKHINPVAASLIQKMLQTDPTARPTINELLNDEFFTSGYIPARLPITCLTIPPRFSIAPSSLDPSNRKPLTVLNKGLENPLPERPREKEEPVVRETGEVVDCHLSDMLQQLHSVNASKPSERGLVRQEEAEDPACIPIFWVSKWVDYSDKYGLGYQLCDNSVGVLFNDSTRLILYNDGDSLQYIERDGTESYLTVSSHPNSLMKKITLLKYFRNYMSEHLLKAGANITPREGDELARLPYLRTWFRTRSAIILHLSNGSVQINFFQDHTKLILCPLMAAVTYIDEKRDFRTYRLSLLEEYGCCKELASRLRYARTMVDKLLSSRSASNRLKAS
Chain of Microtubule-associated serine/threonine-protein kinase 2 (Homo sapiens) (Q6P0Q8 whole entry): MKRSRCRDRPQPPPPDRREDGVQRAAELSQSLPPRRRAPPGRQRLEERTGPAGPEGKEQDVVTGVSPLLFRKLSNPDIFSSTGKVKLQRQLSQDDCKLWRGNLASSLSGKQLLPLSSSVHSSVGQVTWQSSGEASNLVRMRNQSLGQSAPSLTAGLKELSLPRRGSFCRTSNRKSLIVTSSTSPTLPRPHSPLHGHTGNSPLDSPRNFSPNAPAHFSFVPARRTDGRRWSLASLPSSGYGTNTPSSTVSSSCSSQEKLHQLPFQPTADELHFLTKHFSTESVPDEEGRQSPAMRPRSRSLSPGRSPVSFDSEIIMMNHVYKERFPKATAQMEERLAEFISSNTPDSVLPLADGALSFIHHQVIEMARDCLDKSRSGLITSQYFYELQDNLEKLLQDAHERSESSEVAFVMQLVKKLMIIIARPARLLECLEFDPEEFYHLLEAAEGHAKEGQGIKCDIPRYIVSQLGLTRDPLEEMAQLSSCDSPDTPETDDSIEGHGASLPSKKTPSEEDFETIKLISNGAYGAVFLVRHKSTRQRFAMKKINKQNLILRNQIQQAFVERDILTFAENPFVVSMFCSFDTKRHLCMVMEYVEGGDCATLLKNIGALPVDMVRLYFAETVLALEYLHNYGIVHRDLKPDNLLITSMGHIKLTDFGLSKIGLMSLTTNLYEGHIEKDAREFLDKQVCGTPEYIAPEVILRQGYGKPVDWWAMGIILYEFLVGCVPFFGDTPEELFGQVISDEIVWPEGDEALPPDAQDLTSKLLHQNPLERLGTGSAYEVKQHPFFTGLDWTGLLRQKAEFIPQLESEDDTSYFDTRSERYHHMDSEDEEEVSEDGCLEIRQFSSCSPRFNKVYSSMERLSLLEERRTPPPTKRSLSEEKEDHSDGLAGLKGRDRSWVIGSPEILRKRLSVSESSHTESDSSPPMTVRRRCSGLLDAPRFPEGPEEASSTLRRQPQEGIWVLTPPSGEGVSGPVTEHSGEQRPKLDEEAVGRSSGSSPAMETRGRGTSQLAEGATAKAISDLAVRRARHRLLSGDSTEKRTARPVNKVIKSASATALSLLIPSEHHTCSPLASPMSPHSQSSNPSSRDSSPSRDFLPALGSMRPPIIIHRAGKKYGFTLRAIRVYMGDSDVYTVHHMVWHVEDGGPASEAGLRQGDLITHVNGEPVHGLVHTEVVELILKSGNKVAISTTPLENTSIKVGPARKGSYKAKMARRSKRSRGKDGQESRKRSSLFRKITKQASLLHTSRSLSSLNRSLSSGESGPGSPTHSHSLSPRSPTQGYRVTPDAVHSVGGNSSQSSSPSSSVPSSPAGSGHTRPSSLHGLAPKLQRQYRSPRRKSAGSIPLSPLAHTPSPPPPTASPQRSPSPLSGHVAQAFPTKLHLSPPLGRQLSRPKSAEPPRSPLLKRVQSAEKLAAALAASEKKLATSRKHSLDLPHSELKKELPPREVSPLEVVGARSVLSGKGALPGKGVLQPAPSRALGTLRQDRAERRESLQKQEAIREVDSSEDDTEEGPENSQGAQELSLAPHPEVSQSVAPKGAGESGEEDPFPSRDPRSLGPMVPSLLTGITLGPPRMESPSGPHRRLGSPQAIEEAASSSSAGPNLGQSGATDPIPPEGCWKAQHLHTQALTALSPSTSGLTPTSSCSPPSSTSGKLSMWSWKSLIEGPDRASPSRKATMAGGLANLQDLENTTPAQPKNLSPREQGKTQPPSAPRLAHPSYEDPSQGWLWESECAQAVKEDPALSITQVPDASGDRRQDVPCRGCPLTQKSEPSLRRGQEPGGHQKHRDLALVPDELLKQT
Chain of Interleukin-1 receptor-associated kinase 3 (Homo sapiens) (Q9Y616 whole entry): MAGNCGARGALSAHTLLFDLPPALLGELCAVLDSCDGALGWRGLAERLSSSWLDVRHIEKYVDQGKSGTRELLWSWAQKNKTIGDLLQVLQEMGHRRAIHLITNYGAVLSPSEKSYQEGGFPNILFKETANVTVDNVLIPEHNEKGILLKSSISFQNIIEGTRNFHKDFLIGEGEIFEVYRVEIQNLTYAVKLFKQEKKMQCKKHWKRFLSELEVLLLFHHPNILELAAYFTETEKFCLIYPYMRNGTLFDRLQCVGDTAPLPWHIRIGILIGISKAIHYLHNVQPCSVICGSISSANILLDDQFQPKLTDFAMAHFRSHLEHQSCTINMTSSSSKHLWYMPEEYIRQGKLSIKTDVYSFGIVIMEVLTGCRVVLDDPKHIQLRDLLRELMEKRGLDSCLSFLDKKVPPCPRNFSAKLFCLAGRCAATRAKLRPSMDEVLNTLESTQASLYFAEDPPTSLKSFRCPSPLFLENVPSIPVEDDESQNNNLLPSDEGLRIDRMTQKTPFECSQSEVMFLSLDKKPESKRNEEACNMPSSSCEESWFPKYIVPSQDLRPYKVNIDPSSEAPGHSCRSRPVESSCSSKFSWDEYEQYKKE

The inhibition is the relative decrease from the control value, in per cent. On to `CNc1cc(Oc2cc(C(=O)Nc3cc(N4CCN(C)CC4)cc(C(F)(F)F)c3)ccc2C)ncn1`, for which, in test [1], the inhibition was -8.3%.
As to `CCN1CCN(Cc2ccc(NC(=O)c3ccc(C)c(/C=C/c4cnc5[nH]ccc5c4OC)c3)cc2C(F)(F)F)CC1`, the inhibition in [2] is 13.2%; in [3], 1.4%; in test [4], -1.4%; in test [5], 100%.
Consider `CCN1CCN(Cc2ccc(NC(=O)c3ccc(C)c(Oc4ccnc5[nH]ccc45)c3)cc2C(F)(F)F)CC1`, for which the inhibition in test [6] was -9.8%; in test [8], 16.9%; in test [12] it was -8%. The inhibition result in test [7], in [9], in [10] and in test [11] was “inactive” in each case.
